ANO1 block = inhibitors of mouse TMEM16A calcium-activated chloride channel | Q8BHY3 | HEK293 TMEM16A/YFP iodide influx fluorescence, ionomycin | normalized B-score (activity score, 25-100; higher = stronger inhibition) at 10 µM | 1.2% of 310,000 active;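 active = ratio plate-corrected score three or more library SD toward inhibition, starting fluorescence score within five deviations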;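 note: score derived from kinetic fluorescence span divided by baseline fluorescence per well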
CHT block = inhibits the human high affinity choline transporter. B-score at 10 µM. 0.86% of 310,000 active. CHT-expressing cells, membrane potential dye, choline response; stronger effect = lower value. AID 488975;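 active = B-score over 3 SD under the library average, and starting fluorescence ratio not unusually high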;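 note: choline stimulus applied at its EC90 after an EC20 pre-addition; B-score computed on integrated fluorescence ratio after choline addition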
Target sequence (Q9GZV3 whole entry, looked up): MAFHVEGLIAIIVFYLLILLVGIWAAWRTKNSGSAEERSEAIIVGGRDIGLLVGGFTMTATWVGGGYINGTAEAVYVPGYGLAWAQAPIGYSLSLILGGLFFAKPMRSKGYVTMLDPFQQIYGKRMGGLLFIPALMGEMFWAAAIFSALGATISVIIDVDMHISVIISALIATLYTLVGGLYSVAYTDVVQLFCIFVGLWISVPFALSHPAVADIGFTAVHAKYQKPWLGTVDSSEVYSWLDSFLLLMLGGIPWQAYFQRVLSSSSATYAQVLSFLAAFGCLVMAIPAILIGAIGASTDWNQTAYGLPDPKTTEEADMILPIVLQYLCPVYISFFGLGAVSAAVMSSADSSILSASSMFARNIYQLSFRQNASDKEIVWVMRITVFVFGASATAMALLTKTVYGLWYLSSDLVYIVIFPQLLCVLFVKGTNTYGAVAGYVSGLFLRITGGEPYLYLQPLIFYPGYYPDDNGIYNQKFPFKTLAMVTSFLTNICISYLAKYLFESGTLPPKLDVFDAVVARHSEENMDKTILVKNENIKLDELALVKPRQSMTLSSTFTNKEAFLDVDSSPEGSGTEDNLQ
IMP-1 inh-1 = blocks Pseudomonas aeruginosa IMP-1 metallo-beta-lactamase; purified IMP-1, nitrocefin hydrolysis, epi-absorbance fluorescence; inhibition, % at 5.6 µM; 0.45% of 290,000 active; AID 1556;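 active = inhibition above the mean plus 3 SD of all compounds in the same screening run, cut at about 4.5% in these data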
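assay system = purified recombinant IMP-1 metallo-beta-lactamase enzyme | schedule = 15 min preincubation plus 25 min reaction at 25 °C | signal = Epi-absorbance fluorescence, 480 nm excitation, 530 nm emission | read-out basis = percent inhibition from optical density relative to buffer-blank wells | controls = IMP-1 with DMSO as 0%, enzyme-free DMSO as 100%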
VIM-2 inhibitor = blocks Pseudomonas aeruginosa VIM-2 metallo-beta-lactamase. purified VIM-2, nitrocefin hydrolysis, epi-absorbance fluorescence. inhibition, % at 5.6 µM. 0.89% of 290,000 active. AID 1527;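 active = inhibition above the mean of all tested compounds plus 3 SD, cutoff set per screening run, cut at about 7.5% in these data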;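 note: red hydrolysis product quenches plate fluorescence so inhibitors raise well fluorescence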
ANO1 activ = mouse TMEM16A channel activation, primary screen | Q8BHY3 | HEK293 TMEM16A/YFP-H148Q/I152L, iodide quench fluorescence; stronger effect = lower value | B-score at 10 µM | 0.3% of 340,000 active;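 active = fluorescence-ratio B-score plate-corrected deviation score at least 3 library SD below zero, with starting fluorescence score within 5 deviations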;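 note: channel opened by trigger with iodide after compound preincubation; score built on the fluorescence ratio of max minus min over baseline; more negative score means more quench and so TMEM16A activation or potentiation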
CHT PAM = allosterically activates the human high affinity choline transporter. 0.49% of 310,000 active. Q9GZV3. CHT-expressing cells, membrane potential dye, choline EC20; stronger effect = higher value; LV-AA mutant CHT in HEK293 cells. B-score at 10 µM;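 active = initial fluorescence not abnormally high and integrated response B-score, plate-corrected, over 3 SD above library mean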
IMP-1 inh-2 = IMP-1 inhibition, counter-screen for VIM-2 inhibitors; shares compounds with VIM-2 inhibitor; purified IMP-1, nitrocefin hydrolysis, epi-absorbance fluorescence; inhibition, % at 5.6 µM; 1,300 tested, under 10 active; AID 1856; call rule not given here
VIM-2 FRET ctr = counter-screen for VIM-2 inhibitors: epi-absorbance artifacts via FRET; AID 1857; purified VIM-2, CCF2 FRET substrate hydrolysis; 23% of 1,300 active; shares compounds with VIM-2 inhibitor; inhibition, % at 5.6 µM;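 active = inhibition above the mean of all tested compounds plus 3 SD, cut at about 19% in these data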
TEM-1 counter = TEM-1 inhibition, counter-screen for VIM-2 inhibitors; AID 1866; shares compounds with VIM-2 inhibitor; Purified TEM-1, nitrocefin hydrolysis, epi-absorbance fluorescence; inhibition, % at 5.6 µM; 3% of 1,300 active;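 active = inhibition above that campaign's mean inhibition plus 3 SD, cut at about 0.46% in these data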
VIM-2 inh conf = confirmation of P. aeruginosa VIM-2 metallo-beta-lactamase inhibitors. shares compounds with VIM-2 inhibitor. purified VIM-2, nitrocefin hydrolysis, epi-absorbance. inhibition, % at 5.6 µM. 96% of 1,300 active. AID 2187;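 active = inhibition of the VIM-2 beta-lactamase enzyme above about 11% from the earlier first-round screen, limit read from the data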
Of the large screens only hits and unclear results are named; the others gave an inactive call (follow-up assays come after a bar, where shown). Compounds with a hit are over-represented: about 3.4% of the library has one in this group of screens.

Oc1ccc(C2=Nn3c(nnc3-c3ccco3)SC2)cc1O	VIM-2 inhibitor 16 | IMP-1 inh-2 inactive | VIM-2 FRET ctr inactive | TEM-1 counter inactive | VIM-2 inh conf 28
CCCc1cc(=O)[nH]c(SCC(=O)N2c3ccccc3CC2C)n1 (stereo unspecified)	none (no result: ANO1 block, CHT block, IMP-1 inh-1, VIM-2 inhibitor, CHT PAM)
CCN(CCN(C)C)C(=O)c1ccc2c(c1NCCO)C(=O)c1ccccc1C2=O	VIM-2 inhibitor 14 | IMP-1 inh-2 inactive | VIM-2 FRET ctr inactive | TEM-1 counter inactive | VIM-2 inh conf 23
O=c1cc(-c2ccncc2)oc2c1ccc1ccccc12	VIM-2 inhibitor 17 | IMP-1 inh-2 inactive | VIM-2 FRET ctr inactive | TEM-1 counter inactive | VIM-2 inh conf 23
O=C(O)COc1ccccc1/C=N/n1c(C2CCCCC2)n[nH]c1=S	VIM-2 inhibitor 27 | IMP-1 inh-2 inactive | VIM-2 FRET ctr 53 | TEM-1 counter inactive | VIM-2 inh conf 40
O=C(COc1cc2oc(=O)c3c(c2cc1Cl)CCC3)Nc1cccnc1	none
COc1cc(/C=N/Nc2nn3cnnc3c3ccccc23)ccc1O	none
CC(C)(C)C(=O)Nc1nnc(CSCc2ccccc2F)s1	VIM-2 inhibitor 26 | IMP-1 inh-2 inactive | VIM-2 FRET ctr 65 | TEM-1 counter inactive | VIM-2 inh conf 48
O=c1c2ccccc2nc2c3ccccc3c(NCCN3CCOCC3)nn12	VIM-2 inhibitor 18 (no result: ANO1 activ) | IMP-1 inh-2 inactive | VIM-2 FRET ctr inactive | TEM-1 counter inactive | VIM-2 inh conf 28
Cc1c(OC(C)C(=O)NCCCN2CCOCC2)ccc2c3c(c(=O)oc12)CCC3 (stereo unspecified)	VIM-2 inhibitor 24 | IMP-1 inh-2 inactive | VIM-2 FRET ctr inactive | TEM-1 counter inactive | VIM-2 inh conf 33
O=C(c1ccc(COc2ccccc2[N+](=O)[O-])o1)N1CCCCC1	none
N#Cc1cc2c(ccc3ccccc32)oc1=O	none
CC(C)NC(=O)CN1C(=O)c2cccc3cccc1c23	none
O=C(CC(C(=O)O)c1cccc(Cl)c1Cl)c1ccccc1 (stereo unspecified)	VIM-2 inhibitor 15 (no result: ANO1 activ) | IMP-1 inh-2 inactive | VIM-2 FRET ctr 29 | TEM-1 counter inactive | VIM-2 inh conf 18
O=C(COc1cc2oc(=O)c3c(c2cc1Cl)CCC3)NCCCn1ccnc1	VIM-2 inhibitor 30 | IMP-1 inh-2 inactive | VIM-2 FRET ctr inactive | TEM-1 counter inactive | VIM-2 inh conf 44
CCN1C(=O)c2ccc(C(=O)Nc3ccc(O)cc3C)cc2C1=O	none
COc1ccc(-c2nc(C#N)c(NCCCn3ccnc3)o2)cc1OC	VIM-2 inhibitor 17 | IMP-1 inh-2 inactive | VIM-2 FRET ctr inactive | TEM-1 counter inactive | VIM-2 inh conf 43
Cc1c(OCC(=O)N2CCC(C(N)=O)CC2)ccc2c3c(c(=O)oc12)CCC3	VIM-2 inhibitor 23 | IMP-1 inh-2 inactive | VIM-2 FRET ctr inactive | TEM-1 counter inactive | VIM-2 inh conf 43
O=C(Nc1cc(S(=O)(=O)Nc2ccccc2Cl)ccc1O)c1sc2cc(Cl)ccc2c1Cl	none
Cc1oc2c(c1C(=O)c1ccc(Cl)cc1)C(=O)C(=O)c1ccccc1-2	none (no result: ANO1 block, CHT block, CHT PAM)
Cc1nc(NCc2cccnc2)c2c3c(sc2n1)CCCC3	VIM-2 inhibitor 15 | IMP-1 inh-2 inactive | VIM-2 FRET ctr inactive | TEM-1 counter inactive | VIM-2 inh conf 31
O=c1[nH]c(CN2CCN(c3ccc(F)cc3)CC2)nc2ccccc12	VIM-2 inhibitor 55 | IMP-1 inh-2 inactive | VIM-2 FRET ctr inactive | TEM-1 counter inactive | VIM-2 inh conf inactive
COC(=O)c1nc(Cl)c(Cl)c(N)c1Cl	none
Cc1cc(C(=O)OCC(=O)NC(=O)c2cccn2C)c2ccccc2n1	VIM-2 inhibitor 12 | IMP-1 inh-2 inactive | VIM-2 FRET ctr 46 | TEM-1 counter inactive | VIM-2 inh conf 33
CCCC(=O)Nc1nnc(SCC(=O)NCc2cccs2)s1	VIM-2 inhibitor 20 | IMP-1 inh-2 inactive | VIM-2 FRET ctr 44 | TEM-1 counter inactive | VIM-2 inh conf 33
O=C1Nc2cc(C(=O)NCCCN3CCCC3)ccc2S/C1=C/c1ccccc1F	VIM-2 inhibitor 33 | IMP-1 inh-2 inactive | VIM-2 FRET ctr 54 | TEM-1 counter inactive | VIM-2 inh conf 38
Cn1c(=O)c(C(=O)COC(=O)c2cc(C3CC3)nc3ccccc23)c(N)n(Cc2ccccc2)c1=O	none (no result: ANO1 activ)
CCc1ccc(S(=O)(=O)N2CCN(C(=O)c3cccnc3)CC2)cc1	none
CCc1c(C2(O)CCCCC2)[nH]c2ccc(C(F)(F)F)cc12	none
O=C(NC1CCCCC1)c1cc(-c2cccc(Cl)c2)on1	none
